How the values were obtained:
Brain [1] = assay: Antioxidant activity in haloperidol-stimulated Swiss albino mouse brain assessed as superoxide dismutase level per mg of protein (Rvb= 0.941+/- 0.15 U); assay type: functional
Mus musculus [2] = assay: Inhibition of haloperidol-induced catalepsy in Swiss albino mouse at 100 mg/kg, […] 30 min prior to haloperidol challenge by bar test relative to haloperidol control; assay type: functional; conditions: route intraperitoneal, in the assay text read “ip” for “po”
Outline: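 Mice received compound at 100 mg/kg i.p. (in 0.5% gum acacia) 30 min before haloperidol 5 mg/kg i.p., n = 5. The bar test was run every 30 min over 3 h, and descent times were summed as CDT [3 h]. Haloperidol CDT minus vehicle CDT was set as 100% catalepsy, and % inhibition was calculated against it.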

Brain [3] = assay: Antioxidant activity against lipid peroxidation in haloperidol-stimulated Swiss albino mouse brain assessed as malonaldehyde level per mg of protein by lipid peroxidation assay (Rvb= 5.521 +/- 0.23 nmol); assay type: functional, tissue-based
Outline: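 Compound was given 30 min before haloperidol 5 mg/kg i.p. Brain was homogenized in 50 mM Tris-HCl pH 7.4. Homogenate was mixed with SDS, acetic acid and 0.8% TBA, heated 1 h at 95 °C, and extracted into n-butanol/pyridine (15:1). Upper-layer A532 was converted to MDA using ε 1.56 × 10⁵, and protein was measured by Lowry. Results are nmol MDA/mg protein, n = 5.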

Mus musculus [4] = assay: Inhibition of haloperidol-induced catalepsy in Swiss albino mouse assessed as time elapsed until release of forepaw from bar at 100 mg/kg, […] 30 min prior to haloperidol challenge measured after 60 mins by bar test; assay type: functional; conditions: route intraperitoneal, in the assay text read “ip” for “po”
Outline: (§1)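 Adult male pathogen-free Swiss albino mice (18–25 g), n = 5 per group, each used once. Compounds at 100 mg/kg i.p. were given as a suspension in 0.5% gum acacia 30 min before haloperidol 5 mg/kg i.p. Forepaws were placed on a horizontal bar 9 cm high, and descent time was recorded every 30 min for 3 h. Testing ran at 23 ± 1 °C under 20 lux. Values are mean ± S.E.M.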

Mus musculus [5] = assay: Inhibition of haloperidol-induced catalepsy in Swiss albino mouse assessed as time elapsed until release of forepaw from bar at 100 mg/kg, […] 30 min prior to haloperidol challenge measured after 180 mins by bar test; assay type: functional; conditions: route intraperitoneal, in the assay text read “ip” for “po”; outline: as §1
Mus musculus [6] = assay: Inhibition of haloperidol-induced catalepsy in Swiss albino mouse assessed as time elapsed until release of forepaw from bar at 100 mg/kg, […] 30 min prior to haloperidol challenge measured after 30 mins by bar test; assay type: functional; conditions: route intraperitoneal, in the assay text read “ip” for “po”; outline: as §1
Mus musculus [7] = assay: Inhibition of haloperidol-induced catalepsy in Swiss albino mouse assessed as time elapsed until release of forepaw from bar at 100 mg/kg, […] 30 min prior to haloperidol challenge measured after 90 mins by bar test; assay type: functional; conditions: route intraperitoneal, in the assay text read “ip” for “po”; outline: as §1
Mus musculus [8] = assay: Inhibition of haloperidol-induced catalepsy in Swiss albino mouse assessed as time elapsed until release of forepaw from bar at 100 mg/kg, […] 30 min prior to haloperidol challenge measured after 150 mins by bar test; assay type: functional; conditions: route intraperitoneal, in the assay text read “ip” for “po”; outline: as §1
Mus musculus [9] = assay: Inhibition of haloperidol-induced catalepsy in Swiss albino mouse assessed as time elapsed until release of forepaw from bar at 100 mg/kg, […] 30 min prior to haloperidol challenge measured after 120 mins by bar test; assay type: functional; conditions: route intraperitoneal, in the assay text read “ip” for “po”; outline: as §1
Brain [10] = assay: Antioxidant activity in haloperidol-stimulated Swiss albino mouse brain assessed as oxidized glutathione peroxidase level per g of protein (Rvb= 0.765+/- 0.13 U); assay type: functional
Brain [11] = assay: Antioxidant activity against GSH in haloperidol-stimulated Swiss albino mouse brain assessed as reduced glutathione level per gm of tissue (Rvb= 6.753 +/- 0.15 ug); assay type: functional

Row | SMILES | Activity (Brain [1]) [U] | inhibition (INH) (Mus musculus [2]) [%] | Activity (Brain [3]) [nmol] | Catalepsy time (forepaw descent time) (Mus musculus [4]) [min] | Catalepsy duration (time to release forepaw from bar) (Mus musculus [5]) [min] | descent time (Mus musculus [6]) [min] | catalepsy descent time (Mus musculus [7]) [min] | Time to forepaw release from bar (Mus musculus [8]) [min] | catalepsy descent time (Mus musculus [9]) [min] | Activity (Brain [10]) [U] | Activity (Brain [11]) [µg]
1 | CCn1c(=S)sc2c(NC(=S)Nc3ccccc3OC)ncnc21 | 1.866 | 23.7 | 3.12 | 0.25 | 2.4 | 0.3 | 0.883 | 1.62 | 1.25 | 1.331 | 11.672
2 | COc1ccccc1NC(=O)Nc1ncnc2c1sc(=S)n2-c1ccccc1 | 1.992 | 23.4 | 3.2 | 0.817 | 1.57 | 0.433 | 0.95 | 1.38 | 1.48 | 1.134 | 14.362
3 | CCn1c(=S)sc2c(NC(=O)Nc3ccccc3OC)ncnc21 | 1.81 | 29.3 | 2.81 | 0.517 | 2.62 | 0.583 | 0.667 | 2.25 | 1.5 | 1.54 | 14
4 | COc1ccccc1NC(=S)Nc1ncnc2c1sc(=S)n2-c1ccccc1 | 2.35 | 28.5 | 2.75 | 0.733 | 1.82 | 0.417 | 1.3 | 1.87 | 1.8 | 1.6 | 14.2
